ChEMBL document CHEMBL1149343, “Discovery of antiglioma activity of biaryl 1,2,3,4-tetrahydroisoquinoline derivatives and conformationally flexible analogues” (J Med Chem, 2006)

Columns and labels:
C6 = assay: Cytotoxicity against rat C6 glioma cell line; assay type: functional, cell-based
Outline: (§1)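 Cells were maintained in 10% FCS BME (Basal Media Eagle). Compound exposure was in 2% FCS BME for 96 h at 37 °C in humidified 5% CO2. IC50 values came from dose-response experiments over a 4-day incubation.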

Astrocyte = assay: Cytotoxicity against rat astrocytes; assay type: functional, cell-based; outline: as §1
U-87 MG = assay: Cytotoxicity against human U87 cell line; assay type: functional, cell-based, U-87MG ATCC
T98G = assay: Cytotoxicity against human T98G cell line; assay type: functional, cell-based
MCF7 = assay: Cytotoxicity against human MCF7 cell line; assay type: functional, cell-based
A549 = assay: Cytotoxicity against human A549 cell line; assay type: functional, cell-based
LNCaP = assay: Cytotoxicity against human LNCaP cell line; assay type: functional, cell-based
HeLa = assay: Cytotoxicity against human HeLa cell line; assay type: functional, cell-based

Structure (SMILES): Oc1ccc(CCNCCc2ccc(-c3ccccc3)cc2)cc1O
- IC50 (C6): 8.6 µM
- IC50 (Astrocyte): > 100 µM

Structure (SMILES): O=C(c1ccccc1)c1ccc(CC2NCCc3cc(O)c(O)cc32)cc1 (centres undefined)
- IC50 (C6): 9.4 µM
- IC50 (Astrocyte): 21 µM

Structure (SMILES): COc1cc(C[C@@H]2NCCc3cc(O)c(O)cc32)cc(OC)c1OC [TRETOQUINOL]
- IC50 (C6): > 50 µM

Structure (SMILES): C=C1C(OC(=O)N(C)C)=C(c2ccc(C)cc2)Oc2cc(Cl)ccc2N1C
- IC50 (C6): 37.5 µM

Structure (SMILES): Nc1ccc(CC2NCCc3cc(O)c(O)cc32)cc1 (centres undefined)
- IC50 (C6): > 50 µM

Structure (SMILES): COc1ccc(CCN(C)CCc2ccc(-c3ccccc3)cc2)cc1OC
- IC50 (C6): 12.5 µM
- IC50 (Astrocyte): 39 µM

Structure (SMILES): COc1cc2c(cc1OC)CN(CCc1ccc(-c3ccccc3)cc1)CC2
- IC50 (C6): 9.3 µM
- IC50 (Astrocyte): 15.5 µM

Structure (SMILES): COc1cc2c(cc1OC)C(Cc1ccc(C(=O)c3ccccc3)cc1)NCC2 (centres undefined)
- IC50 (C6): 40 µM
- IC50 (Astrocyte): 40 µM

Structure (SMILES): CCC(C)N(C)C(=O)c1cc2ccccc2c(-c2ccccc2Cl)n1 (centres undefined) [PK-11195]
- IC50 (C6): 73 µM

Structure (SMILES): O=c1[nH]cc(F)c(=O)[nH]1 [FLUOROURACIL]
- IC50 (C6): 6.1 µM
- IC50 (Astrocyte): > 100 µM

Structure (SMILES): COc1cc(C(O)C2CNCCc3cc(O)c(O)cc32)cc(OC)c1OC (centres undefined)
- IC50 (C6): > 50 µM

Structure (SMILES): Oc1cc2c(cc1O)C(Cc1ccc(-c3ccccc3)cc1)NCC2 (centres undefined)
- IC50 (C6): 2.6 µM
- IC50 (Astrocyte): 29 µM
- IC50 (U-87 MG): 25.9 µM
- IC50 (T98G): 10.2 µM
- IC50 (MCF7): 3.8 µM
- IC50 (A549): 10.2 µM
- IC50 (LNCaP): 10.7 µM
- IC50 (HeLa): 3 µM

Structure (SMILES): CN1CCc2cc(O)c(O)cc2C1Cc1ccc(-c2ccccc2)cc1 (centres undefined)
- IC50 (C6): 8 µM
- IC50 (Astrocyte): 15 µM

Structure (SMILES): CN1C(=O)CN=C(c2ccc(Cl)cc2)c2cc(Cl)ccc21 [RO-54864]
- IC50 (C6): 95 µM

Structure (SMILES): COc1cc2c(cc1OC)C(Cc1ccc(-c3ccccc3)cc1)NCC2 (centres undefined)
- IC50 (C6): 4.1 µM
- IC50 (Astrocyte): 83.8 µM

Structure (SMILES): N[C@@H](Cc1ccc(N(CCCl)CCCl)cc1)C(=O)O [MELPHALAN]
- IC50 (C6): 12.6 µM
- IC50 (Astrocyte): 34 µM

Structure (SMILES): O=NN(CCCl)C(=O)NCCCl [CARMUSTINE]
- IC50 (C6): 9.3 µM
- IC50 (Astrocyte): 156 µM
